In the RNAGym collection of RNA variant scans (doi:10.1002/anie.201605470) one finds self-cleavage data, which are given here for 167 variants.

B1: Osa-1-4 twister ribozyme (parent)
chain: CCGCCUAACACUGCCAAUGCCGGUCCCAAGCCCGGAUAAAAGUGGAGGGGGCGG

In the series the parent is B1. The experiment in a line: self-cleavage, relative activity (ratio to wild type); higher = more cleavage; co-transcriptional. In short, it runs like this: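 In vitro transcription at 37 °C for 2 h allowed the twister ribozyme to cleave itself as it was made. Its 54-nucleotide Oryza sativa template had been synthesised with 97 % wild-type base and 1 % of each other base at the 48 positions downstream of the cleavage site. A template-switching oligonucleotide was used for reverse transcription, followed by PCR amplification and deep sequencing. Whether reads carried upstream sequence set the cleavage status, and relative activity is the fraction cleaved normalised to wild type.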
As to C21G U37C, the self-cleavage came to 0.08.

Turning to C21G U37G, the self-cleavage is 0.14.

As for C21G U37A, the self-cleavage came to 0.13.

Turning to C21A G53C, the self-cleavage stood at 0.06.

As to C21A G53A, the self-cleavage worked out at 0.19.

Turning to C21A G53U, the self-cleavage was 0.11.

For the variant C21A U12C, the self-cleavage is 0.14.

Take C21A U12A: the self-cleavage came out at 0.18.

Regarding C21A U12G, the self-cleavage came out at 0.12.

C21A G48U: the self-cleavage stood at 0.05.

In the case of C21A G48C, the self-cleavage came to 0.07.

With C21A G48A, the self-cleavage came to 0.06.

For the variant C21G G34C, the self-cleavage came out at 0.83.

For the variant C21G G34A, the self-cleavage worked out at 0.3.

For C21G G34U, the self-cleavage stood at 0.89.

Turning to C21A G22U, the self-cleavage amounted to 0.1.

C21G G54C: the self-cleavage came out at 0.07.

On to C21G G54U, for which the self-cleavage came to 0.11.

Take C21G G54A: the self-cleavage stood at 0.07.

Consider C21G C32U, for which the self-cleavage worked out at 0.02.

For the variant C21G C32G, the self-cleavage worked out at 0.06.

C21G C32A: the self-cleavage amounted to 0.03.

In the case of C21G G45A, the self-cleavage was determined as 0.04.

Take C21G G45U: the self-cleavage was 0.02.

As for C21G G45C, the self-cleavage was found to be 0.02.

As for C21A G44A, the self-cleavage was 0.38.

As to C21A G44U, the self-cleavage was determined as 0.21.

In the case of C21A G44C, the self-cleavage came to 0.24.

For C21G C25A, the self-cleavage amounted to 0.04.

For C21G C25U, the self-cleavage is 0.05.

For C21G C25G, the self-cleavage was 0.03.

With C21G G49U, the self-cleavage came out at 0.02.

As to C21G G49A, the self-cleavage is 0.05.

As for C21G G49C, the self-cleavage was 0.03.

C21A G35U: the self-cleavage stood at 0.44.

For the variant C21A G35A, the self-cleavage is 0.87.

Turning to C21A G35C, the self-cleavage stood at 0.06.

As to C21A G54C, the self-cleavage was determined as 0.32.

On to C21A G54A, for which the self-cleavage turned out to be 0.29.

C21A G54U: the self-cleavage was 0.59.

For C21U C9G, the self-cleavage turned out to be 0.74.

Turning to C21U C9U, the self-cleavage is 0.92.

For C21U C9A, the self-cleavage worked out at 0.55.

For the variant C21U C26A, the self-cleavage amounted to 0.06.

Turning to C21U C26G, the self-cleavage was 0.12.

Consider C21U C26U, for which the self-cleavage amounted to 0.88.

For the variant C21G G22U, the self-cleavage worked out at 0.5.

With C21G G22A, the self-cleavage came out at 0.49.

Regarding C21G G22C, the self-cleavage amounted to 0.16.

As to C21A U37A, the self-cleavage was 0.92.

C21A U37G: the self-cleavage was 0.94.

Turning to C21A U37C, the self-cleavage came out at 0.78.

C21G G30C: the self-cleavage was 0.02.

As to C21G G30A, the self-cleavage is 0.02.

C21G G30U: the self-cleavage came to 0.02.

In the case of C21G G23C, the self-cleavage was determined as 0.03.

With C21G G23U, the self-cleavage is 0.07.

Turning to C21G G23A, the self-cleavage was determined as 0.07.

On to C21A U24C, for which the self-cleavage is 0.06.

C21A U24A: the self-cleavage worked out at 0.07.

Consider C21A U24G, for which the self-cleavage was 0.06.

Turning to C21U C25U, the self-cleavage is 0.88.

For C21U C25G, the self-cleavage came to 0.14.

C21U C25A: the self-cleavage was 0.11.

For C21G G19A, the self-cleavage is 0.05.

With C21G G19U, the self-cleavage stood at 0.03.

As to C21G G19C, the self-cleavage came to 0.02.

For C21A G49C, the self-cleavage was determined as 0.05.

Turning to C21A G49A, the self-cleavage came to 0.07.

As for C21A G49U, the self-cleavage was 0.06.

For the variant C21G G51A, the self-cleavage is 0.07.

Regarding C21G G51C, the self-cleavage turned out to be 0.02.

In the case of C21G G51U, the self-cleavage came to 0.06.

C21G U18C: the self-cleavage stood at 0.08.

As for C21G U18G, the self-cleavage is 0.11.

On to C21G U18A, for which the self-cleavage was found to be 0.1.

With C21G G53A, the self-cleavage is 0.08.

On to C21G G53C, for which the self-cleavage came out at 0.02.

As to C21G G53U, the self-cleavage amounted to 0.04.

For C21A U18C, the self-cleavage was determined as 0.82.

With C21A U18A, the self-cleavage came to 0.83.

In the case of C21A U18G, the self-cleavage stood at 0.6.

For C21A G30U, the self-cleavage turned out to be 0.04.

As for C21A G30C, the self-cleavage stood at 0.04.

For the variant C21A G30A, the self-cleavage amounted to 0.03.

For C21G C31U, the self-cleavage was determined as 0.05.

C21G C31G: the self-cleavage was determined as 0.06.

Take C21G C31A: the self-cleavage was found to be 0.02.

For C21A G51C, the self-cleavage came out at 0.07.

As for C21A G51U, the self-cleavage came out at 0.25.

For the variant C21A G51A, the self-cleavage is 0.31.

C21A G42A: the self-cleavage stood at 0.1.

As for C21A G42U, the self-cleavage turned out to be 0.05.

C21A G42C: the self-cleavage is 0.07.

C21A G34C: the self-cleavage came to 0.92.

C21A G34U: the self-cleavage came out at 1.05.

As to C21A G34A, the self-cleavage came to 0.91.

Consider C21G U24C, for which the self-cleavage turned out to be 0.04.

As for C21G U24A, the self-cleavage worked out at 0.06.

With C21G U24G, the self-cleavage turned out to be 0.03.

In the case of C21G G35C, the self-cleavage is 0.03.

Consider C21G G35U, for which the self-cleavage amounted to 0.06.

Regarding C21G G35A, the self-cleavage came out at 0.08.

As to C21U C32G, the self-cleavage worked out at 0.11.

For C21U C32A, the self-cleavage is 0.09.

With C21U C27U, the self-cleavage stood at 0.14.

As to C21U C27G, the self-cleavage is 0.09.

C21U C27A: the self-cleavage was found to be 0.15.

As for C21G G44A, the self-cleavage was 0.09.

On to C21G G44C, for which the self-cleavage was found to be 0.08.

Consider C21G G44U, for which the self-cleavage was 0.08.

Regarding C21A G23C, the self-cleavage came out at 0.03.

As to C21A G23A, the self-cleavage is 0.07.

In the case of C21A G23U, the self-cleavage is 0.04.

With C21G G48U, the self-cleavage was 0.02.

With C21G G48C, the self-cleavage was 0.03.

In the case of C21G G48A, the self-cleavage is 0.03.

Turning to C21G G42C, the self-cleavage was 0.05.

For the variant C21G G42A, the self-cleavage is 0.05.

C21G G42U: the self-cleavage was determined as 0.02.

C21G G50A: the self-cleavage is 0.09.

On to C21G G50C, for which the self-cleavage worked out at 0.06.

For C21G G50U, the self-cleavage stood at 0.1.

Consider C21G C52U, for which the self-cleavage is 0.1.

For C21G C52G, the self-cleavage stood at 0.18.

For the variant C21G C52A, the self-cleavage stood at 0.1.

Regarding C21A U43C, the self-cleavage came out at 0.11.

C21A U43A: the self-cleavage was determined as 0.09.

For the variant C21A U43G, the self-cleavage amounted to 0.1.

Turning to C21G G13C, the self-cleavage was found to be 0.01.

In the case of C21G G13A, the self-cleavage is 0.02.

Take C21G G13U: the self-cleavage is 0.02.

Take C21U C31A: the self-cleavage turned out to be 0.06.

As to C21U C31G, the self-cleavage came out at 0.14.

Regarding C21U C31U, the self-cleavage is 0.97.

For the variant C21G, the self-cleavage is 0.08.

For the variant C21U, the self-cleavage stood at 1.03.

As to C21A G47C, the self-cleavage is 0.05.

As for C21A G47A, the self-cleavage is 0.07.

In the case of C21A G47U, the self-cleavage worked out at 0.07.

On to C21G C26U, for which the self-cleavage came out at 0.06.

Turning to C21G C26A, the self-cleavage was found to be 0.02.

With C21G C26G, the self-cleavage amounted to 0.05.

Turning to C21G U12C, the self-cleavage stood at 0.04.

Turning to C21G U12A, the self-cleavage worked out at 0.08.

As for C21G U12G, the self-cleavage was 0.06.

C21G C27G: the self-cleavage turned out to be 0.03.

Turning to C21G C27A, the self-cleavage turned out to be 0.04.

On to C21G C27U, for which the self-cleavage turned out to be 0.02.

Consider C21G C33G, for which the self-cleavage amounted to 0.05.

For the variant C21G C33U, the self-cleavage came to 0.05.

On to C21G C33A, for which the self-cleavage came to 0.03.

On to C21A G50C, for which the self-cleavage was found to be 0.24.

As for C21A G50U, the self-cleavage was found to be 0.52.

For C21A G50A, the self-cleavage stood at 0.85.

With C21G U43G, the self-cleavage turned out to be 0.08.

With C21G U43C, the self-cleavage was 0.05.

As for C21G U43A, the self-cleavage came to 0.09.

For C21A G45A, the self-cleavage was 0.05.

Consider C21A G45C, for which the self-cleavage was 0.05.

As for C21A G45U, the self-cleavage is 0.05.

Consider C21G C9A, for which the self-cleavage was 0.04.

Take C21G C9U: the self-cleavage stood at 0.04.

Turning to C21G C9G, the self-cleavage turned out to be 0.07.

For the variant C21G G47C, the self-cleavage turned out to be 0.04.

C21G G47U: the self-cleavage was found to be 0.03.

As for C21G G47A, the self-cleavage was found to be 0.03.
